# Measured values: ChEMBL document CHEMBL1122697, “Resolved 3-(3-hydroxyphenyl)-N-n-propylpiperidine and its analogues: central dopamine receptor activity” (1984)
# Legend:
# Rattus norvegicus [1] = assay: Motor activity with reserpine pretreatment at dose 7.0 umol/kg; assay type: functional
# Outline: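 Test drug dissolved in saline, given sc in the neck (n = 4). Rats placed singly in motility meter cages immediately after dosing. Motor activity recorded as accumulated counts over 0–30 min and compared with controls.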
# Rattus norvegicus [2] = species: Rattus norvegicus; assay: Half-maximal decrease of DOPA accumulation upon reserpine pretreatment in the corpus striatum of rat brain; assay type: functional
# Rattus norvegicus [3] = species: Rattus norvegicus; assay: Half-maximal decrease of DOPA accumulation upon reserpine pretreatment in the limbic system of rat brain; assay type: functional
# Rattus norvegicus [4] = assay: Motor activity with reserpine pretreatment at dose 133 umol/kg; assay type: functional
# Rattus norvegicus [5] = assay: Motor activity with reserpine pretreatment at dose 265 umol/kg; assay type: functional
# Rattus norvegicus [6] = assay: Motor activity with reserpine pretreatment at dose 100 uM/kg; assay type: functional
# Rattus norvegicus [7] = species: Rattus norvegicus; assay: […] without pretreatment was determined; motor activity 40% of control was observed at the highest dose; assay type: functional
# Rattus norvegicus [8] = assay: Half-maximal decrease of DOPA accumulation (no reserpine pretreatment) in the limbic system of rat brain at dose 227 uM/kg; assay type: functional; set-up: scale not given: the % may be the effect or the level left
# Outline: (§1)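 Male Sprague-Dawley rats (200-300 g), not pretreated, received the drug sc in the neck, dissolved in saline. NSD 1015 (100 mg/kg) followed 35 min later. Dopa accumulation was measured in limbic and striatal portions. […] Statistics by Student's t test.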
# Rattus norvegicus [9] = assay: Half-maximal decrease of DOPA accumulation (no reserpine pretreatment) in the striatum of rat brain at dose 227 uM/kg; assay type: functional; set-up: scale not given: the % may be the effect or the level left; outline: as §1
# Rattus norvegicus [10] = assay: Motor activity with reserpine pretreatment at dose 53 uM/kg; assay type: functional
# Rattus norvegicus [11] = species: Rattus norvegicus; assay: Low dose of compound giving significant reduction and increase in motor activity without pretreatment was determined; motor activity 58% of control was observed at the lowest dose; assay type: functional
# Outline: (§2)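 Non-pretreated male Sprague-Dawley rats received the compound sc in the neck (n = 4). They were placed singly in test cages and put into motility meters 5 min later. Motor activity was recorded over 5-35 min. The dose reported is the lowest giving a significant reduction or increase in activity, expressed as percent of controls.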
# Rattus norvegicus [12] = assay: Half-maximal decrease of DOPA accumulation (no reserpine pretreatment) in the limbic system of rat brain at dose 3.7 uM/kg; assay type: functional; set-up: scale not given: the % may be the effect or the level left; outline: as §1
# Rattus norvegicus [13] = assay: Half-maximal decrease of DOPA accumulation (no reserpine pretreatment) in the striatum of rat brain at dose 3.7 uM/kg; assay type: functional; set-up: scale not given: the % may be the effect or the level left; outline: as §1
# Rattus norvegicus [14] = species: Rattus norvegicus; assay: High dose of compound giving significant reduction and increase in motor activity without pretreatment was determined; motor activity 92% of control was observed at the highest dose; assay type: functional; outline: as §2
# Rattus norvegicus [15] = assay: Effect on HVA level in rat brain striatum regions at a dose of 27 uM/kg sc 60 min before death; assay type: functional, organism-based
# Outline: (§3)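 They were killed 60 min later. DOPAC and HVA were measured by HPLC in limbic and striatal brain portions. Values are percent of control means ± standard error of the mean.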
# Rattus norvegicus [16] = assay: (§4) Effect on DOPAC level in limbic system of rat brain at a dose of 27 uM/kg sc 60 min before death; assay type: functional, organism-based; outline: as §3
# Rattus norvegicus [17] = assay: Effect on DOPAC level in rat brain striatum regions at a dose of 27 uM/kg sc 60 min before death; assay type: functional, organism-based; outline: as §3
# Rattus norvegicus [18] = assay: Effect on HVA level in rat brain limbic regions at a dose of 27 uM/kg sc 60 min before death; assay type: functional, organism-based; outline: as §3
# Rattus norvegicus [19] = assay: Motor activity with reserpine pretreatment at dose 3.3 uM/kg; assay type: functional
# Rattus norvegicus [20] = species: Rattus norvegicus; assay: […] without pretreatment was determined; motor activity 137% of control was observed at the highest dose; assay type: functional
# Rattus norvegicus [21] = assay: Half-maximal decrease of DOPA accumulation (no reserpine pretreatment) in the limbic system of rat brain at dose 0.98 uM/kg; assay type: functional; set-up: scale not given: the % may be the effect or the level left; outline: as §1
# Rattus norvegicus [22] = assay: Half-maximal decrease of DOPA accumulation (no reserpine pretreatment) in the striatum of rat brain at dose 0.24 uM/kg; assay type: functional; set-up: scale not given: the % may be the effect or the level left; outline: as §1
# Rattus norvegicus [23] = species: Rattus norvegicus; assay: Low dose of compound giving significant reduction and increase in motor activity without pretreatment was determined; motor activity 41% of control was observed at the lowest dose; assay type: functional; outline: as §2
# Rattus norvegicus [24] = assay: Motor activity with reserpine pretreatment at dose 13 uM/kg; assay type: functional
# Rattus norvegicus [25] = species: Rattus norvegicus; assay: High dose of compound giving significant reduction and increase in motor activity without pretreatment was determined; motor activity 230% of control was observed at the highest dose; assay type: functional; outline: as §2
# Rattus norvegicus [26] = species: Rattus norvegicus; assay: Low dose of compound giving significant reduction and increase in motor activity without pretreatment was determined; motor activity 75% of control was observed at the lowest dose; assay type: functional; outline: as §2
# Rattus norvegicus [27] = assay: Half-maximal decrease of DOPA accumulation (no reserpine pretreatment) in the striatum of rat brain at dose 0.8 uM/kg; assay type: functional; set-up: scale not given: the % may be the effect or the level left; outline: as §1
# Rattus norvegicus [28] = assay: Half-maximal decrease of DOPA accumulation (no reserpine pretreatment) in the limbic system of rat brain at dose 0.8 uM/kg; assay type: functional; set-up: scale not given: the % may be the effect or the level left; outline: as §1
# Rattus norvegicus [29] = assay: as §4; assay type: functional, organism-based; remark: listed apart in the source
# Outline: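 Male Sprague-Dawley rats (200-300 g) got a single sc dose of 27 μmol/kg, dissolved in saline. They were killed 60 min later. DOPAC and HVA were measured by HPLC in limbic and striatal brain portions. Values are percent of control means ± standard error of the mean.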
# Rattus norvegicus [30] = species: Rattus norvegicus; assay: Low dose of compound giving significant reduction and increase in motor activity without pretreatment was determined; motor activity 53% of control was observed at the lowest dose; assay type: functional; outline: as §2
# Rattus norvegicus [31] = assay: Half-maximal decrease of DOPA accumulation (no reserpine pretreatment) in the limbic system of rat brain at dose 3.9 uM/kg; assay type: functional; set-up: scale not given: the % may be the effect or the level left; outline: as §1
# Rattus norvegicus [32] = assay: Half-maximal decrease of DOPA accumulation (no reserpine pretreatment) in the striatum of rat brain at dose 0.98 uM/kg; assay type: functional; set-up: scale not given: the % may be the effect or the level left; outline: as §1
# Rattus norvegicus [33] = assay: Motor activity with reserpine pretreatment at dose 213 uM/kg; assay type: functional
# Rattus norvegicus [34] = species: Rattus norvegicus; assay: Low dose of compound giving significant reduction and increase in motor activity without pretreatment was determined; motor activity 74% of control was observed at the lowest dose; assay type: functional; outline: as §2
# Rattus norvegicus [35] = assay: Half-maximal decrease of DOPA accumulation (no reserpine pretreatment) in the limbic system of rat brain at dose 213 uM/kg; assay type: functional; set-up: scale not given: the % may be the effect or the level left; outline: as §1
# Rattus norvegicus [36] = assay: Half-maximal decrease of DOPA accumulation (no reserpine pretreatment) in the striatum of rat brain at dose 27 uM/kg; assay type: functional; set-up: scale not given: the % may be the effect or the level left; outline: as §1
# Rattus norvegicus [37] = assay: Motor activity with reserpine pretreatment at dose 14 umol/kg; assay type: functional
# Rattus norvegicus [38] = species: Rattus norvegicus; assay: Low dose of compound giving significant reduction and increase in motor activity without pretreatment was determined; motor activity 32% of control was observed at the lowest dose; assay type: functional; outline: as §2
# Rattus norvegicus [39] = assay: Half-maximal decrease of DOPA accumulation (no reserpine pretreatment) in the limbic system of rat brain at dose 0.83 uM/kg; assay type: functional; set-up: scale not given: the % may be the effect or the level left; outline: as §1
# Rattus norvegicus [40] = species: Rattus norvegicus; assay: High dose of compound giving significant reduction and increase in motor activity without pretreatment was determined; motor activity 55% of control was observed at the highest dose; assay type: functional; outline: as §2
# Rattus norvegicus [41] = assay: Reduction of DOPA accumulation upon reserpine pretreatment in the corpus striatum of rat brain at a dose of 100 umol/kg; assay type: functional
# Outline: (§5)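 Test drug dissolved in saline, injected sc in the neck. 30 min later, NSD 1015 100 mg/kg given. Dopa measured in brain portions (limbic, striatal) and expressed as percent reduction from control levels. Student's t test used for statistics.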
# Rattus norvegicus [42] = assay: Reduction of DOPA accumulation upon reserpine pretreatment in the limbic system of rat brain at a dose of 100 umol/kg; assay type: functional; outline: as §5
smiles,measurement,setting,value
Oc1cccc([C@@H]2CCCN(CCc3ccccc3)C2)c1,Accumulated counts,Rattus norvegicus [1],71
same,ED50,Rattus norvegicus [2],0.13 µmol/kg
CN1CCc2cccc3c2[C@H]1Cc1ccc(O)c(O)c1-3 [APOMORPHINE],ED50,Rattus norvegicus [2],0.22 µmol/kg
same,ED50,Rattus norvegicus [3],0.19 µmol/kg
CN1CCC[C@H](c2cccc(O)c2)C1,Accumulated counts,Rattus norvegicus [4],88
same,ED50,Rattus norvegicus [2],2.9 µmol/kg
Oc1cccc([C@H]2CCCNC2)c1,Accumulated counts,Rattus norvegicus [5],47
same,ED50,Rattus norvegicus [2],14 µmol/kg
CN1CCC[C@@H](c2cccc(O)c2)C1,Accumulated counts,Rattus norvegicus [6],36
same,Dose,Rattus norvegicus [7],227 µM/kg
same,Control,Rattus norvegicus [8],48%
same,Control,Rattus norvegicus [9],51%
same,ED50,Rattus norvegicus [2],10 µmol/kg
CCCCN1CCC[C@H](c2cccc(O)c2)C1,Accumulated counts,Rattus norvegicus [10],180
same,Dose,Rattus norvegicus [11],3.7 µM/kg
same,Control,Rattus norvegicus [12],72%
same,Control,Rattus norvegicus [13],76%
same,Dose,Rattus norvegicus [14],53 µM/kg
same,ED50,Rattus norvegicus [2],2.2 µmol/kg
same,ED50,Rattus norvegicus [3],2.3 µmol/kg
same,Level,Rattus norvegicus [15],52
same,Level,Rattus norvegicus [16],55
same,Level,Rattus norvegicus [17],58
same,Level,Rattus norvegicus [18],52
CC(C)N1CCC[C@@H](c2cccc(O)c2)C1,Accumulated counts,Rattus norvegicus [19],38
same,Dose,Rattus norvegicus [20],13 µM/kg
same,Control,Rattus norvegicus [21],74%
same,Control,Rattus norvegicus [22],76%
same,ED50,Rattus norvegicus [2],0.45 µmol/kg
same,Level,Rattus norvegicus [15],68
same,Level,Rattus norvegicus [16],60
same,Level,Rattus norvegicus [17],81
same,Level,Rattus norvegicus [18],51
same,Dose,Rattus norvegicus [23],0.2 µM/kg
CCCN1CCC[C@H](c2cccc(O)c2)C1,Accumulated counts,Rattus norvegicus [24],78
same,Dose,Rattus norvegicus [25],213 µM/kg
same,Dose,Rattus norvegicus [26],1.6 µM/kg
same,Control,Rattus norvegicus [27],81%
same,Control,Rattus norvegicus [28],86%
same,ED50,Rattus norvegicus [2],1.3 µmol/kg
same,Level,Rattus norvegicus [15],45
same,Level,Rattus norvegicus [17],63
same,Level,Rattus norvegicus [18],52
same,Level,Rattus norvegicus [29],59
CC(C)N1CCC[C@H](c2cccc(O)c2)C1,Accumulated counts,Rattus norvegicus [10],49
same,Dose,Rattus norvegicus [30],0.2 µM/kg
same,Control,Rattus norvegicus [31],77%
same,Control,Rattus norvegicus [32],85%
same,ED50,Rattus norvegicus [2],13 µmol/kg
same,Level,Rattus norvegicus [15],89
same,Level,Rattus norvegicus [17],74
same,Level,Rattus norvegicus [18],80
same,Level,Rattus norvegicus [29],70
CCCN1CCC[C@@H](c2cccc(O)c2)C1 [PRECLAMOL],Accumulated counts,Rattus norvegicus [33],12
same,Dose,Rattus norvegicus [7],213 µM/kg
same,Dose,Rattus norvegicus [34],0.8 µM/kg
same,Control,Rattus norvegicus [35],95%
same,Control,Rattus norvegicus [36],147%
same,ED50,Rattus norvegicus [2],1.7 µmol/kg
same,Level,Rattus norvegicus [15],162
same,Level,Rattus norvegicus [16],114
same,Level,Rattus norvegicus [17],145
same,Level,Rattus norvegicus [18],100
Oc1cccc([C@H]2CCCN(CCc3ccccc3)C2)c1,Accumulated counts,Rattus norvegicus [37],26
same,ED50,Rattus norvegicus [2],6.9 µmol/kg
CCCCN1CCC[C@@H](c2cccc(O)c2)C1,Accumulated counts,Rattus norvegicus [10],63
same,Dose,Rattus norvegicus [38],3.7 µM/kg
same,Control,Rattus norvegicus [39],84%
same,ED50,Rattus norvegicus [2],0.77 µmol/kg
same,Level,Rattus norvegicus [15],142
same,Level,Rattus norvegicus [16],91
same,Level,Rattus norvegicus [17],118
same,Level,Rattus norvegicus [18],103
Oc1cccc([C@@H]2CCCNC2)c1,Control,Rattus norvegicus [8],50%
same,Control,Rattus norvegicus [9],44%
same,Dose,Rattus norvegicus [40],227 µM/kg
same,Reduction,Rattus norvegicus [41],26%
same,Reduction,Rattus norvegicus [42],19%
